Measurements: ChEMBL document CHEMBL2150978, “Phosphorodiamidates as a promising new phosphate prodrug motif for antiviral drug discovery: application to anti-HCV agents” (J Med Chem, 2011)

Experiments:
[1] = Stability of the compound in triethylammonium bicarbonate buffer assessed as compound decomposition at pH 8.5 incubated at 37 degC by [31P] NMR spectroscopy; assay type: physicochemical
Summary of the method: (§1)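 Base stability tested at pH 8.5 and at pH 11, both at 37 °C, followed by ³¹P NMR, with pH 11 samples followed to 17 h. Half-life estimated assuming first-order decay.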

[2] = Stability in phosphate buffer at pH 7 after 14 hrs by [31P] NMR spectroscopy; assay type: physicochemical; conditions: pH 7, 14 h
[3] = system: Hepatitis C virus; assay: Antiviral activity against Hepatitis C virus subtype 1b Con1 infected in human Huh7 cells assessed as inhibition of HCV replicon-encoded Renilla luciferase reporter activity after 72 hrs by HCV replicon assay; assay type: functional, organism-based, Hepacivirus hominis; conditions: Con1, Huh-7, 72 h
Summary of the method: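 Huh7 cells stably carrying a bicistronic subgenomic genotype 1b (Con1) replicon with Renilla luciferase reporter, seeded at 2 × 10⁴ cells/well the day before. Four-fold serial dilutions in growth medium, no-drug controls on each plate; 3 days at 37 °C, 5% CO₂. Luciferase reagent 20 min, then luminescence (RLU) read; EC₅₀ derived.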

[4] = system: Liver; assay: Clast in Sprague-Dawley rat liver assessed as 2'-C-methyl guanosine triphosphate level at 10 mg/kg, po up to 24 hrs by LC-MS/Ms analysis; assay type: ADME, organism-based; parameters: dose 10 mg/kg, route oral; conditions: in vivo
Summary of the method: (§2)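 Male Sprague-Dawley rats dosed orally by gavage at 10 mg/kg in 95% Capmul MCM/5% Tween 80. Livers collected terminally at eight time points up to 24 h and snap-frozen in liquid nitrogen. Liver 2′-C-methylguanosine triphosphate quantified by LC-MS/MS, linear over 100−4000 ng per gram of tissue (r² ≥ 0.99, ≥85% accuracy, ≤2% CV).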

[5] = Stability in phosphate buffer assessed as compound decomposition by HPLC; assay type: physicochemical
[6] = Stability of the compound in triethylammonium bicarbonate buffer assessed as compound decomposition at pH 11 incubated for 17 hrs at 37 degC by [31P] NMR spectroscopy; assay type: physicochemical; conditions: pH 11, 17 h; summary of the method: as §1
[7] = Selectivity index, ratio of CC50 for human HuH7 cells to EC50 for Hepatitis C virus subtype 1b Con1; assay type: toxicity, cell-based, Huh-7; conditions: read-out: Ratio CC50/EC50
Summary of the method: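 Huh7 cells carrying a stable bicistronic subgenomic genotype 1b (Con1) HCV replicon with Renilla luciferase reporter, 2 × 10⁴ cells per well. Four-fold serial dilutions, 3 days at 37 °C, 5% CO₂. Replicon inhibition read by luciferase luminescence (RLU) and cytotoxicity by CellTiter-Glo in the same cell line. SI taken as CC50/EC50.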

[8] = Stability of the compound in triethylammonium bicarbonate buffer assessed as compound decomposition at pH 11 incubated at 37 degC by [31P] NMR spectroscopy; assay type: physicochemical; summary of the method: as §1
[9] = system: Serum; assay: Stability in human serum incubated for 12 hrs by [31P] NMR spectroscopy; assay type: ADME, cell-free
[10] = system: Liver; assay: Tmax in Sprague-Dawley rat liver assessed as 2'-C-methyl guanosine triphosphate level at 10 mg/kg, po up to 24 hrs by LC-MS/Ms analysis; assay type: ADME, organism-based; parameters: dose 10 mg/kg, route oral; conditions: in vivo; summary of the method: as §2
[11] = Drug metabolism in acetone-d6 and TRIZMA buffer at pH 7.4 assessed as (S)-2-((((2R,3R,4R,5R)-5-(2-amino-6-methoxy-9H-purin-9-yl)-3,4-dihydroxy-4-methyltetrahydrofuran-2-yl)methoxy)oxidophosphorylamino)propanoate level at 6.94 ppm at pH 7.4 after 1 hr by 31P NMR in presence of carboxypeptidase Y; assay type: physicochemical; conditions: pH 7.4, 1 h
Summary of the method: (§3)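 Compound (about 5 mg) in 200 μL acetone-d₆ plus 400 μL Trizma buffer pH 7.4. Baseline ³¹P NMR recorded, then 0.3−0.5 mg carboxypeptidase Y in 200 μL Trizma pH 7.4 added. Processing followed by ³¹P NMR kinetics. A buffer phosphate impurity peak stays constant throughout.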

[12] = Stability in citric acid-HCl buffer at pH 2 incubated for 14 hrs at 37 or 47 degC by [31P] NMR spectroscopy; assay type: physicochemical; conditions: pH 2, 14 h
Summary of the method: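 Compound in citric acid−HCl buffer pH 2, held at 37 or 47 °C and monitored by ³¹P NMR over 14 h.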

[13] = Cytotoxicity against human HuH7 cells after 3 days; assay type: cell-based, Huh-7
Summary of the method: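 Huh7 replicon cells seeded at 2 × 10⁴ per well one day before dosing. Four-fold serial dilutions in growth medium, no-drug controls on each plate. Incubated 3 days at 37 °C, 5% CO₂. Viability read by CellTiter-Glo luminescence after 20 min with reagent.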

[14] = system: Liver; assay: Cmax in Sprague-Dawley rat liver assessed as 2'-C-methyl guanosine triphosphate level at 10 mg/kg, po up to 24 hrs by LC-MS/Ms analysis; assay type: ADME, organism-based; parameters: dose 10 mg/kg, route oral; conditions: in vivo; summary of the method: as §2
[15] = system: Liver; assay: AUC (0 to t) in Sprague-Dawley rat liver assessed as 2'-C-methyl guanosine triphosphate level at 10 mg/kg, po up to 24 hrs by LC-MS/Ms analysis; assay type: ADME, organism-based; parameters: dose 10 mg/kg, route oral; conditions: in vivo; summary of the method: as §2
[16] = Drug metabolism in acetone-d6 and TRIZMA buffer at pH 7.4 assessed as (S)-2-((((2R,3R,4R,5R)-5-(2-amino-6-methoxy-9H-purin-9-yl)-3,4-dihydroxy-4-methyltetrahydrofuran-2-yl)methoxy)oxidophosphorylamino)propanoate level at 6.95 ppm at pH 7.4 after 1 hr by 31P NMR in presence of carboxypeptidase Y; assay type: physicochemical; conditions: pH 7.4, 1 h; summary of the method: as §3

Row | SMILES | Stability [1] | Stability [2] | EC50 [3] [nM] | EC90 [3] [nM] | Clast [4] [ng/g] | Stability [5] | Stability [6] | selectivity ratio [7] | Stability [8] | Stability [9] | Tmax [10] [h] | Drug metabolism [11] | Stability [12] | CC50 at 72 h [13] [µM] | Cmax [14] [ng/g] | AUCt [15] [ng·h/g] | Drug metabolism [16]
1 | COc1nc(N)nc2c1ncn2[C@@H]1O[C@H](COP(=O)(N[C@@H](C)C(=O)OCC(C)(C)C)N[C@@H](C)C(=O)OCC(C)(C)C)[C@@H](O)[C@@]1(C)O (mixture of isomers) | Stable | Stable | 60 | 200 | 800 | Stable | Stable | > 1600 | Stable | Stable | 8 | Active | Stable | > 100 | 1580 | 25147 | Active
2 | COc1nc(N)nc2c1ncn2[C@@H]1O[C@H](COP(=O)(N[C@H](C)C(=O)OCC(C)(C)C)N[C@H](C)C(=O)OCC(C)(C)C)[C@@H](O)[C@@]1(C)O (mixture of isomers) | – | – | 110 | 500 | 441.7 | – | – | – | – | – | 8 | – | – | > 100 | 598.3 | 11608 | –
3 | CC[C@H](C)[C@H](NP(=O)(N[C@H](C(=O)OC1CCCCC1)[C@@H](C)CC)OC[C@H]1O[C@@H](n2cnc3c(OC)nc(N)nc32)[C@](C)(O)[C@@H]1O)C(=O)OC1CCCCC1 (mixture of isomers) | – | – | 4000 | 7100 | – | – | – | 4 | – | – | – | – | – | 14 | – | – | –
4 | COc1nc(N)nc2c1ncn2[C@@H]1O[C@H](COP(=O)(N[C@H](C(=O)OCc2ccccc2)C(C)C)N[C@H](C(=O)OCc2ccccc2)C(C)C)[C@@H](O)[C@@]1(C)O (mixture of isomers) | – | – | 120 | 660 | 73.6 | – | – | – | – | – | 4 | – | – | 49 | 359.5 | 4478 | –
